Laboratory results published in ChEMBL document CHEMBL3865828, “Total synthesis of 8-(6″-umbelliferyl)-apigenin and its analogs as anti-diabetic reagents” (2016).
Calls of active or inactive are those of the source. The rule behind the calls is not given here.

Experiments:
Type in all cases: functional
3T3-L1 [1] = assay: Increase in 2-NBDG uptake in serum-starved mouse 3T3L1 adipocytes at 1 mM measured under basal condition by inverted fluorescence microscopy
Method in brief: (§1)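 Adipocytes from 3T3-L1 cells, differentiated 2 days post-confluence in DMEM with 0.5 mM IBMX, dexamethasone and insulin for 48 h, then 2 days in DMEM (10% FBS) with insulin alone. Used 8–10 days after differentiation start. After 1-h serum starvation, cells got agents in KRH for 0.5 h, then […] 2-NBDG for 1 h. They were washed 3× with KRH and imaged by inverted fluorescence microscopy. Metformin was the control.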

3T3-L1 [2] = assay: Increase in glucose uptake in serum-starved mouse 3T3L1 adipocytes at 1 mmol/L pretreated followed by glucose addition measured under basal condition by glucose oxidase peroxidase method
Method in brief: (§2)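 3T3-L1 adipocytes, used 8–10 days after differentiation (IBMX/dexamethasone/insulin for 48 h, then insulin for 2 days), were incubated with agents in KRH buffer. Glucose in KRH was measured at 0 h and 4 h by glucose oxidase–peroxidase kit, and the difference was taken as consumed glucose. Metformin was the positive control. Data are mean ± SEM of independent experiments.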

3T3-L1 [3] = assay: Increase in glucose uptake in serum-starved mouse 3T3L1 adipocytes at 10 uM pretreated followed by glucose addition measured under basal condition by glucose oxidase peroxidase method; method in brief: as §2
3T3-L1 [4] = assay: Increase in 2-NBDG uptake in serum-starved mouse 3T3L1 adipocytes at 10 uM measured under basal condition by inverted fluorescence microscopy; method in brief: as §1

## CN(C)C(=N)NC(=N)N
3T3-L1 [1]
  Activity: Active
3T3-L1 [2]
  Activity: Active

## O=c1c(O)c(-c2ccc(O)c(O)c2)oc2cc(O)cc(O)c12
3T3-L1 [3]
  Activity: Active

## O=c1ccc2cc(-c3c(O)cc(O)c4c(=O)cc(-c5ccc(O)cc5)oc34)c(O)cc2o1
3T3-L1 [4]
  Activity: Active
3T3-L1 [3]
  Activity: 48%

## COc1cc2oc(=O)ccc2cc1-c1c(O)cc(O)c2c(=O)cc(-c3ccc(O)c(O)c3)oc12
3T3-L1 [4]
  Activity: Active
3T3-L1 [3]
  Activity: Active

## COc1cc2oc(=O)ccc2cc1-c1c(O)cc(O)c2c(=O)c(O)c(-c3ccc(O)c(O)c3)oc12
3T3-L1 [4]
  Activity: Active
3T3-L1 [3]
  Activity: Active

## O=c1cc(-c2ccc(O)c(O)c2)oc2cc(O)cc(O)c12
3T3-L1 [3]
  Activity: Active

## COc1cc2oc(=O)ccc2cc1-c1c(O)cc(O)c2c(=O)cc(-c3ccccc3)oc12
3T3-L1 [3]
  Activity: Active

## O=c1cc(-c2ccccc2)oc2cc(O)cc(O)c12
3T3-L1 [3]
  Activity: Active

## COc1cc2oc(=O)ccc2cc1-c1c(O)cc(O)c2c(=O)cc(-c3ccc(O)cc3)oc12
3T3-L1 [4]
  Activity: Active
3T3-L1 [3]
  Activity: 57%

## O=c1ccc2cc(-c3c(O)cc(O)c4c(=O)cc(-c5ccccc5)oc34)c(O)cc2o1
3T3-L1 [3]
  Activity: Active

## O=c1cc(-c2ccc(O)cc2)oc2cc(O)cc(O)c12
3T3-L1 [3]
  Activity: Active
